This note sets out measurements from ChEMBL document CHEMBL5230171, “Expanding the structure-activity relationships of alkynyl diphenylurea scaffold as promising antibacterial agents” (RSC Med Chem, 2023).

The test system of data set [1] is Staphylococcus aureus. The data set is described as follows: Antibacterial activity against vancomycin resistant Staphylococcus aureus 10 assessed as inhibition of bacterial growth incubated for 18 to 20 hrs by CLSI protocol based broth microdilution method. The following applies: time 18-20 hrs. The format is functional. The method, boiled down: (§1)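 Broth microdilution against staphylococcal clinical isolates. Each strain was prepared as a 0.5 McFarland suspension and diluted in cation-adjusted Mueller Hinton broth to ~5 × 10^5 CFU mL−1. Serial dilutions of test agents in DMSO stock were incubated with the bacteria, and the MIC was recorded.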
(In general: Broth dilution looks for growth in wells or tubes with falling amounts of substance.)

In data set [2] the test system is Staphylococcus aureus. The data set is described as follows: Antibacterial activity against vancomycin resistant Staphylococcus aureus 10 assessed as inhibition of bacterial growth at 0.5 ug/ml incubated for 18 to 20 hrs by CLSI protocol based broth microdilution method. The format is functional, organism-based. The following applies: dose 0.5 µg/ml, time 18-20 hrs.

For data set [3], the system named is Staphylococcus aureus. The data set is described as follows: Antibacterial activity against methicillin resistant Staphylococcus aureus 119 assessed as inhibition of bacterial growth incubated for 18 to 20 hrs by CLSI protocol based broth microdilution method. The format is functional. The following applies: time 18-20 hrs. The method, boiled down:
as §1

The test system of data set [4] is Staphylococcus aureus. The data set is described as follows: Antibacterial activity against methicillin resistant Staphylococcus aureus 385 assessed as inhibition of bacterial growth incubated for 18 to 20 hrs by CLSI protocol based broth microdilution method. The format is functional. The note with it: time 18-20 hrs. The method, boiled down:
as §1

For data set [5], the system named is Enterococcus faecalis. The data set is described as follows: Antibacterial activity against Enterococcus faecalis 51299 assessed as inhibition of bacterial growth incubated for 18 to 20 hrs by CLSI protocol based broth microdilution method. The format is functional. The note with it: time 18-20 hrs. The method, boiled down: (§2)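 Enterococci and L. monocytogenes were diluted from a 0.5 McFarland suspension in TSB. They were incubated with serial dilutions of test agent in broth microdilution, and the MIC was recorded.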

For data set [6], the system named is Staphylococcus aureus. As to the kind of experiment: Antibacterial activity against methicillin sensitive Staphylococcus aureus 6538 assessed as inhibition of bacterial growth at 0.5 ug/ml incubated for 18 to 20 hrs by CLSI protocol based broth microdilution method. The format is functional, organism-based. The note with it: dose 0.5 µg/ml, time 18-20 hrs. In a few lines: (§3)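 Staphylococcal and E. coli strains were diluted from a 0.5 McFarland suspension in cation-adjusted Mueller Hinton broth to ~5 × 10^5 CFU mL−1. They were incubated with serial dilutions of test agent in broth microdilution, and the MIC was recorded.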

The test system of data set [7] is Staphylococcus aureus. As to the kind of experiment: Antibacterial activity against methicillin sensitive Staphylococcus aureus 107 assessed as inhibition of bacterial growth incubated for 18 to 20 hrs by CLSI protocol based broth microdilution method. The format is functional. The note with it: time 18-20 hrs. In a few lines: as §1
For data set [8], the system named is Staphylococcus aureus. As to the kind of experiment: Antibacterial activity against methicillin resistant Staphylococcus aureus 119 assessed as inhibition of bacterial growth at 0.5 ug/ml incubated for 18 to 20 hrs by CLSI protocol based broth microdilution method. The format is functional, organism-based. The following applies: dose 0.5 µg/ml, time 18-20 hrs.

For data set [9], the system named is Staphylococcus aureus. The data set is described as follows: Induction of drug resistance in methicillin resistant Staphylococcus aureus NRS384 USA300 assessed as fold change in MIC measured from passage 5 to 14 by broth microdilution method. The format is functional. In a few lines:
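Multi-step resistance in MRSA USA300 over 14 consecutive passages, with rifampicin as the control antibiotic. The MIC was determined by broth microdilution at each passage. Resistance was defined as a greater than four-fold rise over the initial MIC.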

The test system of data set [10] is Staphylococcus aureus. The data set is described as follows: Antibacterial activity against vancomycin resistant Staphylococcus aureus 9 assessed as inhibition of bacterial growth incubated for 18 to 20 hrs by CLSI protocol based broth microdilution method. The format is functional. The note with it: time 18-20 hrs. In a few lines: as §1
The test system of data set [11] is Enterococcus faecium. The data set is described as follows: Antibacterial activity against Enterococcus faecium 700221 assessed as inhibition of bacterial growth incubated for 18 to 20 hrs by CLSI protocol based broth microdilution method. The format is functional. The following applies: time 18-20 hrs. In a few lines:
as §2

In data set [12] the test system is Vero. The data set is described as follows: Cytotoxicity against African green monkey Vero cells assessed as reduction in cell viability at 64 ug/ml incubated for 24 hrs by MTS assay. The format is toxicity, cell-based. The following applies: chlorocebus sabaeus, dose 64 µg/ml. The method, boiled down: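 Vero or HaCaT cells were exposed to 32, 64 and 128 μg mL−1 compound in triplicate for 24 h at 37 °C, 5% CO2, with a DMSO control. MTS was then added for 4 h and OD490 read. Analysis used two-way ANOVA with Dunnett's post hoc test (p < 0.05).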

Data set [13] deals with Listeria monocytogenes. The data set is described as follows: Antibacterial activity against Listeria monocytogenes 19111 assessed as inhibition of bacterial growth incubated for 18 to 20 hrs by CLSI protocol based broth microdilution method. The format is functional. The following applies: time 18-20 hrs. In a few lines: as §2
The subject of data set [14] is Staphylococcus aureus. As to the kind of experiment: Antibacterial activity against vancomycin resistant Staphylococcus aureus 9 assessed as inhibition of bacterial growth at 0.5 ug/ml incubated for 18 to 20 hrs by CLSI protocol based broth microdilution method. The format is functional, organism-based. The following applies: dose 0.5 µg/ml, time 18-20 hrs.
In data set [15] the test system is Streptococcus mutans. As to the kind of experiment: Antibacterial activity against Streptococcus mutans 25175 assessed as inhibition of bacterial growth incubated for 18 to 20 hrs by CLSI protocol based broth microdilution method. The note with it: time 18-20 hrs. The format is functional. In a few lines:
(§4)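 Streptococci were diluted from a 0.5 McFarland suspension in cation-adjusted Mueller Hinton broth with 5% lysed horse blood. They were incubated with serial dilutions of test agent in broth microdilution, and the MIC was recorded.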

The subject of data set [16] is Staphylococcus aureus. As to the kind of experiment: Antibacterial activity against methicillin resistant Staphylococcus aureus 386 assessed as inhibition of bacterial growth at 0.5 ug/ml incubated for 18 to 20 hrs by CLSI protocol based broth microdilution method. The format is functional, organism-based. The following applies: dose 0.5 µg/ml, time 18-20 hrs.
The subject of data set [17] is Staphylococcus aureus. The data set is described as follows: Antibacterial activity against methicillin resistant Staphylococcus aureus NRS384 USA300 infected in Balb/c mouse model of skin infection assessed as reduction in inflammation administered topically twice daily for three consecutive days from day 4 to 6 and measured 24 hrs post last dose. The format is functional, organism-based. The following applies: route top, time 4.0 day. The method, boiled down:
(§5)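 Mice were anesthetized with 2,2,2-tribromoethanol and injected subcutaneously with 100 μL containing 2 × 10^9 CFU MRSA USA300 in 0.5% HPMC in saline. Topical treatment used a petroleum jelly vehicle, with a fusidic acid positive control. Lesions were photographed 24 h after the last dose. A ~1.5 cm2 skin patch (homogenized in 1 mL saline) and the spleen (in 0.5 mL) were serially diluted and plated on MSA at 37 °C overnight for CFU.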

Data set [18] relates to Staphylococcus aureus. As to the kind of experiment: Antibacterial activity against methicillin sensitive Staphylococcus aureus 107 assessed as inhibition of bacterial growth at 0.5 ug/ml incubated for 18 to 20 hrs by CLSI protocol based broth microdilution method. The format is functional, organism-based. The following applies: dose 0.5 µg/ml, time 18-20 hrs. The method, boiled down: as §3

Data set [19] has as its system Staphylococcus aureus. As to the kind of experiment: Antibacterial activity against methicillin resistant Staphylococcus aureus NRS384 USA300 infected in Balb/c mouse model of skin infection assessed as reduction in bacterial burden in skin lesions administered topically twice daily for three consecutive days from day 4 to 6 and measured 24 hrs post last dose. The format is functional. The following applies: route top; time 4 day. In a few lines:
as §5

Data set [20] relates to Staphylococcus aureus. The data set is described as follows: Post antibiotic effect against methicillin resistant Staphylococcus aureus NRS384 USA300 assessed as time required for 1 log10 increase in CFU at 5 times of MIC incubated for 2 hrs followed by replacement with drug free medium and measured after 18-24 hrs. The format is functional. The method, boiled down: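 MRSA USA300 at ~10^6 CFU mL−1 was exposed for 2 h to 5× MIC of test agent, with vancomycin or DMSO as controls. Drug was removed by 1:1000 dilution in fresh TSB. Cultures were incubated at 37 °C with 180 rpm shaking and sampled hourly for 8 h, with viable counts on MSA read after 18–24 h. PAE = T − C, where T and C are the times for a 1 log10 rise in the test and control cultures.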

Data set [21] has as its system Staphylococcus aureus. The data set is described as follows: Antibacterial activity against methicillin resistant Staphylococcus aureus NRS384 USA300 infected in Balb/c mouse model of skin infection assessed as healing administered topically twice daily for three consecutive days from day 4 to 6 and measured 24 hrs post last dose. The following applies: route top, time 4.0 day. The format is functional, organism-based. In a few lines: as §5

Data set [22] relates to Staphylococcus aureus. The data set is described as follows: Antibacterial activity against vancomycin resistant Staphylococcus aureus 12 assessed as inhibition of bacterial growth at 0.5 ug/ml incubated for 18 to 20 hrs by CLSI protocol based broth microdilution method. The note with it: dose 0.5 µg/ml, time 18-20 hrs. The format is functional, organism-based.
For data set [23], the system named is Streptococcus pyogenes. As to the kind of experiment: Antibacterial activity against Streptococcus pyogenes MGAS 9882 assessed as inhibition of bacterial growth incubated for 18 to 20 hrs by CLSI protocol based broth microdilution method. The format is functional. The note with it: time 18-20 hrs. In a few lines:
as §4

Values after ≈ are worked out from the molar mass of the structure shown. Active and inactive are the calls of the source.

As to `C/C(=N\NC(=N)N)c1ccc(NC(=O)Nc2ccc(C#Cc3ccccc3)cc2)cc1`, the MIC in data set [1], in data set [3], in [4], in [5], in [7] and in data set [10] was 0.5 µg/mL (≈ 1.22 µM) each time. For the same compound, the MIC in data set [11], in [13], in [15] and in data set [23] was 0.5 µg/mL (≈ 1.22 µM) each time. The outcome in [2], in data set [6], in data set [8], in [14], in data set [16] and in [17] was Active. In addition, the result in data set [18], in data set [21] and in data set [22] was Active. The “fold change (FC)” value in data set [9] was determined as 1. Also, the Activity result in data set [12] is recorded as “Non-Toxic”; in data set [19], 0.5 log10CFU/ml. Besides, in data set [20], the Time was 5 h.

One may read the MIC as the lowest concentration found to suppress growth.
